Test results from ChEMBL document CHEMBL1157819, “Almiramides A-C: discovery and development of a new class of leishmaniasis lead compounds” (J Med Chem, 2010).
In brackets after ≈: the same amount, converted by molar mass. Activity calls are given as the source filed them. No cut-off for these calls is given here. Non-standard residues stand in square brackets, D forms with d. Residues, ends and D or L forms follow the SMILES beside them. *: point of attachment. Octanoyl(2R-Me,7,8-dehydro) = C=CCCCC[C@@H](C)C(=O)*; Oct7ynoyl(2R-Me) = C#CCCCC[C@@H](C)C(=O)*; NMeY = CN[C@@H](Cc1ccc(O)cc1)C(=O)O; NMeF = CN[C@@H](Cc1ccccc1)C(=O)O; X1 = CC(=O)CCCC[C@@H](C)C(=O)*; Oct(7)enoyl = C=CCCCCCC(=O)*; Oct(7)ynoyl = C#CCCCCCC(=O)*; NMeV = CN[C@H](C(=O)O)C(C)C; X5 = C#CCCCCC(C)CC(C)C(=O)*; Hept6ynoyl = C#CCCCCC(=O)*; X3 = CCCCCC[C@@H](C)C(=O)*; X6 = C#CCCCC[C@H](C)C(=O)*; NMeA = CN[C@@H](C)C(=O)O; X4 = C=CCCCCC(=O)*; X2 = C=CCCCC(=O)*

Columns and labels:
[1] = Selectivity index, ratio of IC50 for african green monkey Vero cells to IC50 for Leishmania donovani; assay type: toxicity, cell-based; settings: read-out: Ratio IC50
Vero = test: Cytotoxicity against african green monkey Vero cells by MTT assay; assay type: cell-based; settings: Chlorocebus sabaeus
How it was run: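 Green monkey Vero kidney cells; cell proliferation read by MTT.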

Leishmania donovani [2] = test: Antileishmanial activity against Leishmania donovani by DNA fluorescence assay; assay type: functional, organism-based
Leishmania donovani [3] = test: Antileishmanial activity against Leishmania donovani at 10 ug/mL by DNA fluorescence assay; assay type: functional, organism-based
How it was run: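 Leishmania donovani; parasite growth read by parasite DNA fluorescence, with amphotericin B as positive control.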

Plasmodium falciparum = test: Antimalarial activity against chloroquine-resistant Plasmodium falciparum W2 at 13.5 uM after 48 hrs by fluorometric method; assay type: functional, organism-based
Trypanosoma cruzi [4] = test: Antitrypanosomal activity against Trypanosoma cruzi Tulahuen infected in mouse 3T3 cells assessed as beta-galactosidase activity at 13.5 uM after 7 days by chagas bioassay; assay type: functional, organism-based; settings: NIH3T3
Trypanosoma cruzi [5] = test: Antitrypanosomal activity against Trypanosoma cruzi Tulahuen infected in mouse 3T3 cells assessed as beta-galactosidase activity after 7 days by chagas bioassay; settings: NIH3T3, 168 h
Leishmania donovani [6] = test: Antileishmanial activity against Leishmania donovani at 13.4 uM by DNA fluorescence assay; assay type: functional, organism-based

Row | Compound | selectivity ratio [1] | IC50 (Vero) [µM] | IC50 (Leishmania donovani [2]) | further results
1 | C#CCCCCC(=O)N(C)[C@H](C(=O)N(C)[C@H](C(=O)N(C)[C@H](C(=O)N(C)[C@@H](C)C(=O)N(C)[C@@H](Cc1ccccc1)C(=O)N(C)C)C(C)C)C(C)C)C(C)C (Hept6ynoyl-[NMeV][NMeV][NMeV][NMeA][NMeF]-NMe2) | 50.2 | 156 | 3.1 µM | –
2 | C#CCCCCC(=O)N(C)[C@H](C(=O)N(C)[C@H](C(=O)N(C)[C@H](C(=O)N(C)[C@@H](C)C(=O)N(C)[C@@H](Cc1ccccc1)C(=O)O)C(C)C)C(C)C)C(C)C (Hept6ynoyl-[NMeV][NMeV][NMeV][NMeA][NMeF]-OH) | 50.2 | 281 | 5.6 µM | –
3 | C#CCCCCC(=O)N(C)[C@H](C(=O)N(C)[C@H](C(=O)N(C)[C@H](C(=O)N(C)[C@@H](C)C(=O)N(C)[C@@H](Cc1ccccc1)C(=O)OC)C(C)C)C(C)C)C(C)C (Hept6ynoyl-[NMeV][NMeV][NMeV][NMeA][NMeF]-OMe) | – | 41.4 | > 14 µM | –
4 | C=CCCCC(=O)N(C)[C@H](C(=O)N(C)[C@H](C(=O)N(C)[C@H](C(=O)N(C)[C@@H](C)C(=O)N(C)[C@@H](Cc1ccccc1)C(=O)N(C)C)C(C)C)C(C)C)C(C)C (X2-[NMeV][NMeV][NMeV][NMeA][NMeF]-NMe2) | 13.9 | 93.1 | 6.7 µM | –
5 | C=CCCCCC(=O)N(C)[C@H](C(=O)N(C)[C@H](C(=O)N(C)[C@H](C(=O)N(C)[C@@H](C)C(=O)N(C)[C@@H](Cc1ccccc1)C(=O)N(C)C)C(C)C)C(C)C)C(C)C (X4-[NMeV][NMeV][NMeV][NMeA][NMeF]-NMe2) | 8.8 | 13.8 | 2.7 µM | –
6 | C=CCCCCC(=O)N(C)[C@H](C(=O)N(C)[C@H](C(=O)N(C)[C@H](C(=O)N(C)[C@@H](C)C(=O)N(C)[C@@H](Cc1ccccc1)C(=O)O)C(C)C)C(C)C)C(C)C (X4-[NMeV][NMeV][NMeV][NMeA][NMeF]-OH) | – | > 70 | > 14 µM | –
7 | C=CCCCCC(=O)N(C)[C@H](C(=O)N(C)[C@H](C(=O)N(C)[C@H](C(=O)N(C)[C@@H](C)C(=O)N(C)[C@@H](Cc1ccccc1)C(=O)OC)C(C)C)C(C)C)C(C)C (X4-[NMeV][NMeV][NMeV][NMeA][NMeF]-OMe) | – | 24.7 | > 14 µM | –
8 | C#CCCCCC(C)CC(C)C(=O)N(C)[C@@H](Cc1ccccc1)C(=O)N[C@@H](C)C(=O)N(C)[C@@H](C)C(=O)N(C)[C@@H](Cc1ccc(OC)cc1)C(N)=O (stereo not given in full) (X5-[NMeF]A[NMeA][NMeY](Me)-NH2) | – | – | – | Activity (Leishmania donovani [3]): inactive
9 | C#CCCCC[C@H](C)C(=O)N(C)[C@@H](Cc1ccccc1)C(=O)N[C@@H](C)C(=O)N(C)[C@@H](C)C(=O)N(C)[C@@H](Cc1ccc(OC)cc1)C(N)=O (X6-[NMeF]A[NMeA][NMeY](Me)-NH2) | – | – | – | Activity (Leishmania donovani [3]): inactive
10 | C#CCCCC[C@H](C)C(=O)N(C)[C@H](C(=O)N(C)[C@H](C(=O)N(C)[C@H](C(=O)N(C)[C@@H](Cc1ccccc1)C(N)=O)C(C)C)C(C)C)C(C)C (X6-[NMeV][NMeV][NMeV][NMeF]-NH2) | – | – | – | Activity (Leishmania donovani [3]): inactive
11 | C#CCCCC[C@H](C)C(=O)N(C)[C@H](C(=O)N(C)[C@H](C(=O)N(C)[C@H](C(=O)N(C)[C@H](C(N)=O)C(C)C)C(C)C)C(C)C)C(C)C (X6-[NMeV][NMeV][NMeV][NMeV]-NH2) | – | – | – | Activity (Leishmania donovani [3]): inactive
12 | C=CCCCCCC(=O)N(C)[C@H](C(=O)N(C)[C@H](C(=O)N(C)[C@H](C(=O)N(C)[C@@H](C)C(=O)N(C)[C@@H](Cc1ccccc1)C(=O)O)C(C)C)C(C)C)C(C)C ({Oct(7)enoyl}-[NMeV][NMeV][NMeV][NMeA][NMeF]-OH) | 46.9 | 192 | 4.1 µM | –
13 | C=CCCCCCC(=O)N(C)[C@H](C(=O)N(C)[C@H](C(=O)N(C)[C@H](C(=O)N(C)[C@@H](C)C(=O)N(C)[C@@H](Cc1ccccc1)C(=O)OC)C(C)C)C(C)C)C(C)C ({Oct(7)enoyl}-[NMeV][NMeV][NMeV][NMeA][NMeF]-OMe) | – | 18.8 | > 14 µM | –
14 | C#CCCCCCC(=O)N(C)[C@H](C(=O)N(C)[C@H](C(=O)N(C)[C@H](C(=O)N(C)[C@@H](C)C(=O)N(C)[C@@H](Cc1ccccc1)C(=O)N(C)C)C(C)C)C(C)C)C(C)C ({Oct(7)ynoyl}-[NMeV][NMeV][NMeV][NMeA][NMeF]-NMe2) | 27 | 159 | 5.9 µM | –
15 | C#CCCCCCC(=O)N(C)[C@H](C(=O)N(C)[C@H](C(=O)N(C)[C@H](C(=O)N(C)[C@@H](C)C(=O)N(C)[C@@H](Cc1ccccc1)C(=O)O)C(C)C)C(C)C)C(C)C ({Oct(7)ynoyl}-[NMeV][NMeV][NMeV][NMeA][NMeF]-OH) | – | > 68.9 | > 14 µM | –
16 | C#CCCCCCC(=O)N(C)[C@H](C(=O)N(C)[C@H](C(=O)N(C)[C@H](C(=O)N(C)[C@@H](C)C(=O)N(C)[C@@H](Cc1ccccc1)C(=O)OC)C(C)C)C(C)C)C(C)C ({Oct(7)ynoyl}-[NMeV][NMeV][NMeV][NMeA][NMeF]-OMe) | – | 27 | > 14 µM | –
17 | CC(=O)CCCC[C@@H](C)C(=O)N(C)[C@H](C(=O)N(C)[C@H](C(=O)N[C@H](C(=O)N(C)[C@@H](C)C(=O)N(C)[C@@H](Cc1ccccc1)C(N)=O)C(C)C)C(C)C)C(C)C [ALMIRAMIDE A] (X1-[NMeV][NMeV]V[NMeA][NMeF]-NH2) | – | 113 | > 13.5 µM | Activity (Plasmodium falciparum): inactive; Activity (Trypanosoma cruzi [4]): inactive
18 | C#CCCCC[C@@H](C)C(=O)N(C)[C@H](C(=O)N(C)[C@H](C(=O)N[C@H](C(=O)N(C)[C@@H](C)C(=O)N(C)[C@@H](Cc1ccccc1)C(N)=O)C(C)C)C(C)C)C(C)C [ALMIRAMIDE B] ({Oct7ynoyl(2R-Me)}-[NMeV][NMeV]V[NMeA][NMeF]-NH2) | 21.8 | 52.3 | 2.4 µM | Activity (Plasmodium falciparum): inactive; Activity (Trypanosoma cruzi [4]): inactive
19 | C=CCCCC[C@@H](C)C(=O)N(C)[C@H](C(=O)N(C)[C@H](C(=O)N[C@H](C(=O)N(C)[C@@H](C)C(=O)N(C)[C@@H](Cc1ccccc1)C(N)=O)C(C)C)C(C)C)C(C)C [ALMIRAMIDE C] ({Octanoyl(2R-Me,7,8-dehydro)}-[NMeV][NMeV]V[NMeA][NMeF]-NH2) | 17.4 | 33.1 | 1.9 µM | Activity (Plasmodium falciparum): inactive; Activity (Trypanosoma cruzi [4]): inactive
20 | C[C@@H]1[C@H](O)[C@@H](C)/C=C/C=C/C=C/C=C/C=C/C=C/C=C/[C@H](O[C@@H]2O[C@H](C)[C@@H](O)[C@H](N)[C@@H]2O)C[C@@H]2O[C@](O)(C[C@@H](O)C[C@@H](O)[C@H](O)CC[C@@H](O)C[C@@H](O)CC(=O)O[C@H]1C)C[C@H](O)[C@H]2C(=O)O [AMPHOTERICIN B] | – | – | 0.08 µg/mL | –
21 | CCCCCCCCCCCCCCCCOP(=O)([O-])OCC[N+](C)(C)C [MILTEFOSINE] | – | – | 0.5 µM | –
22 | C#CCCCC[C@@H](C)C(=O)N(C)[C@H](C(=O)N(C)[C@H](C(=O)N(C)[C@H](C(=O)N(C)[C@@H](C)C(=O)N(C)[C@@H](Cc1ccccc1)C(N)=O)C(C)C)C(C)C)C(C)C [MONOMETHYLALMIRAMIDE B] ({Oct7ynoyl(2R-Me)}-[NMeV][NMeV][NMeV][NMeA][NMeF]-NH2) | – | – | 1.6 µM | –
23 | CC1CS(=O)(=O)CCN1/N=C/c1ccc([N+](=O)[O-])o1 (stereo not given) [NIFURTIMOX] | – | – | – | IC50 (Trypanosoma cruzi [5]): 3 µg/mL (≈ 10.4 µM)
24 | C#CCCCC[C@@H](C)C(=O)N(C)[C@H](C(=O)N(C)[C@H](C(=O)N(C)[C@H](C(=O)N(C)[C@@H](C)C(=O)N(C)[C@@H](Cc1ccccc1)C(=O)N(C)C)C(C)C)C(C)C)C(C)C [PERMETHYLALMIRAMIDE B] ({Oct7ynoyl(2R-Me)}-[NMeV][NMeV][NMeV][NMeA][NMeF]-NMe2) | – | – | 2.3 µM | –
25 | CCCCCC[C@@H](C)C(=O)N(C)[C@H](C(=O)N(C)[C@H](C(=O)N[C@H](C(=O)N(C)[C@@H](C)C(=O)N(C)[C@@H](Cc1ccccc1)C(N)=O)C(C)C)C(C)C)C(C)C [TETRAHYDROALMIRAMIDE B] (X3-[NMeV][NMeV]V[NMeA][NMeF]-NH2) | – | – | > 13.7 µM | Activity (Leishmania donovani [6]): inactive
